Screening results deposited in PubChem by several laboratories.
Hits are enriched below; roughly 2.9% of the tested compounds scored in any of these assays.
M18AAP inhibitor: PfM18AAP enzyme inhibition; recombinant PfM18AAP, H-Glu-NHMec fluorogenic cleavage; inhibition, % at 7.35 µM; AID 1822; 1.2% of 290,000 active;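 active = inhibition above the campaign mean inhibition over all tested compounds plus 3 SD, cut at about 28% in these data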;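 note: 0% = plate median of test compound wells and 100% = 2 mM ZnCl2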
ZTA DNA inh: counter-screen for EBNA-1 inhibitors: inhibitors of Epstein-Barr virus ZTA; inhibition, % at 11 µM; 0.15% of 320,000 active; ZTA-DNA binding, fluorescence polarization; P03206; in the data active = inhibition above about 33%
Target sequence (P03206 whole entry, looked up): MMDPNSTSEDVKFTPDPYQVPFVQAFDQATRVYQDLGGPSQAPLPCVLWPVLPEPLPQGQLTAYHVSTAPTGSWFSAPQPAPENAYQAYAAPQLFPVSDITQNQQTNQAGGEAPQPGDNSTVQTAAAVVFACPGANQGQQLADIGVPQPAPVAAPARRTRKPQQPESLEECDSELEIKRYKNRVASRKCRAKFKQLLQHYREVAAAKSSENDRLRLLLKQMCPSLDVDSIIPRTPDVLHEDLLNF
Apaf1 inhib: blocks human Apaf-1 apoptosome activity; reconstituted apoptosome caspase-3 activity, DEVD-Rh110 fluorescence; inhibition, % at 20 µM; AID 489030; O14727; 0.71% of 330,000 active; active = inhibition of at least 40% at 20 µM;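 note: plate controls were DMSO wells for no effect and DEVD-CHO caspase inhibitor wells for full effect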
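System – cell-free apoptosome with Apaf-1, procaspase-3 and caspase-9 · Buffer or medium – pH 7.5 Hepes buffer with CHAPS, BSA, DTT · Also added – cytochrome c with DEVD-Rh110 · Times – 30 min compound preincubation, 50 min activation, room temperature · Technique – Rh110 fluorescence intensity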
PfG6PD inh: PfG6PD (Plasmodium falciparum) enzyme inhibition. PfGluPho enzyme, NADPH resazurin-diaphorase fluorescence. inhibition, % at 20 µM. 0.78% of 350,000 active;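 active = inhibition reaching at least a set limit at 20 µM in the primary screen, cut at about 59% in these data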;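 note: 0% = DMSO wells with substrate and 100% = DMSO wells lacking glucose-6-phosphate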
UBC13 polyUb: inhibitors of human UBC13 polyubiquitin chain formation | P61088 | TR-FRET | 0.47% of 330,000 active | inhibition, % at 20 µM | AID 485273; in the data active = inhibition above about 45%, passing the limit was not always enough
Target sequence (P61088 whole entry, looked up): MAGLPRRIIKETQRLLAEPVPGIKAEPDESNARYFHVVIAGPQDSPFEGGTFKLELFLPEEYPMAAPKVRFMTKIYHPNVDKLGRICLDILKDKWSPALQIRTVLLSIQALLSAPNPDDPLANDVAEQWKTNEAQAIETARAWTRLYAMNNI
EBNA-1 inh: blocks EBNA-1 binding to DNA | EBNA-1 DNA binding, fluorescence polarization | inhibition, % at 14.8 µM | 0.34% of 300,000 active | AID 1950; in the data active = inhibition above about 28%
Apaf-1 inh conf: confirmation of Apaf-1 inhibitors; 25% of 1,800 active; shares compounds with Apaf1 inhib; inhibition, % at 20 µM; reconstituted apoptosome, caspase-3 DEVD-Rh110 fluorescence; AID 504614;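 active = mean inhibition of at least 40% at 20 µM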;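 note: plate controls were DMSO wells for no effect and DEVD-CHO caspase inhibitor control wells for full effect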
Rh110 quench: counter-screen for Apaf-1 inhibitors: fluorescence interference; AID 504615; shares compounds with Apaf1 inhib; Rh110 fluorescence interference, quenched caspase reaction; activation (fluorescence interference), % at 20 µM; 1,800 tested, under 10 active;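 active = signal rise of 40% or more at 20 µM, treated as a fluorescence artifact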
Fluor interf inh: Apaf-1 inhibitor counter-screen fluorescence artifact; shares compounds with Apaf1 inhib; fluorescence interference counterscreen, Apaf-1 assay format; IC50, µM; 460 tested, under 10 active; AID 588538; call rule not given here
Starred values were filed as active, the others as inactive; . = not tested or not shown.

SMILES	M18AAP inhibitor	ZTA DNA inh	Apaf1 inhib	PfG6PD inh	UBC13 polyUb	EBNA-1 inh	Apaf-1 inh conf	Rh110 quench	others
CC(=O)Nc1ccc(S(=O)(=O)NC2=C(N3CCN(c4ccc(F)cc4)CC3)C(=O)c3ccccc3C2=O)cc1	5	-3	64*	28	-70	-5	64*	4	Fluor interf inh=>100
O=C1Nc2cc(C(=O)N3CCOCC3)ccc2S/C1=C/c1ccccc1F	.	.	.	15	.	.	.	.
Cc1cc(C)c(S(=O)(=O)Nc2ncn[nH]2)c(C)c1	20	.	-5	6	4	.	.	.
C=CCn1c(SCC(=O)Nc2sccc2C(N)=O)nc2sc(CC)cc2c1=O	7	-10	42*	9	4	-5	36	7
COc1ccc(O)c(C(c2c(C)[nH][nH]c2=O)c2c(C)[nH][nH]c2=O)c1	7	21	67*	43	-32	-2	14	-1
Cc1ccc(S(=O)(=O)NCc2ccccc2)cc1C(=O)N1CCN(c2ccccc2)CC1	.	-19	58*	8	27	.	40	8
CN(CC(=O)Nc1ccc(F)cc1)C(=O)C1CC(=O)N(Cc2ccccc2)C1 (stereo unspecified)	-9	8	44*	5	5	11	26	3
Cn1cc([N+](=O)[O-])c(C(=O)Nc2nccs2)n1	4	8	-9	-7	4	6	.	.
CCCCN(CC)c1nc(N)c2c(N)nc(OCC)cc2c1C#N	4	-4	98*	25	-13	-5	16	11
Cc1sc(NC(=O)C2CCCCC2C(=O)O)c(C(N)=O)c1-c1ccccc1 (stereo unspecified)	5	-8	5	-4	-9	-7	.	.
NC(=O)CNc1ncc(C(F)(F)F)cc1Cl	1	0	0	6	2	-8	.	.
Cc1ccc(S(=O)(=O)Nc2ccc(Oc3cccnc3)nc2)cc1	0	-4	-1	-21	-9	-3	.	.
C=CCN(CC=C)C(=S)Nc1ccc2nsnc2c1	1	3	96*	7	6	0	9	-5
O=C1C2CC=CCC2C(=O)N1c1ncn[nH]1 (stereo unspecified)	10	5	-19	-11	6	1	.	.
O=C(/C=C/c1ccc(Br)cc1)c1ccc(NC(=O)c2ccco2)cc1	5	11	14	11	1	1	.	.
Fc1cccc(CCN2CCNC[C@H]2Cc2cccc3ccccc23)c1	.	-11	43*	7	39	9	8	2
COc1ccc(C(CNC(=O)C2CC(=O)N(Cc3ccccc3)C2)N2CCCC2)cc1 (stereo unspecified)	.	-18	61*	4	42	.	37	1
CCOc1ccc(CCNC(=O)c2cc3ccccn3n2)cc1OCC	-2	-1	3	3	0	-2	.	.
COc1ccc(Cn2c(N)c(C#N)c3nc4ccccc4nc32)cc1OC	-7	0	86*	-4	2	-21	10	11
Cc1cc(C)c2cc(C#N)c(SCC(=O)NCC3CCCO3)nc2c1 (stereo unspecified)	-7	11	2	0	10	5	.	.
COc1ccc(CNC(=O)CSc2nnc3c(Cl)cc(C(F)(F)F)cn23)cc1OC	-4	11	-12	-2	-3	-7	.	.
Cc1cc(Br)cc(Br)c1OCC(=O)NNC(=O)Nc1ccccc1	.	-3	-7	0	1	7	.	.
O=C1NC[C@@H](Cc2cccc3ccccc23)N(CC2(c3ccccc3)CC2)C1=O	.	13	38	19	-7	-3	.	.
COC(=O)C1=C(C)N(Cc2ccccc2)C(=NCCc2c[nH]c3ccccc23)N[C@H]1c1ccccc1	.	.	69*	7	38	.	33	4
Cc1c(C(=O)N/N=C/c2cccnc2)sc(=S)n1C	6	-5	-6	3	-11	0	.	.
SMILES	M18AAP inhibitor	ZTA DNA inh	Apaf1 inhib	PfG6PD inh	UBC13 polyUb	EBNA-1 inh	Apaf-1 inh conf	Rh110 quench	others
O=C(COC(=O)c1ccc([N+](=O)[O-])s1)NNC(=O)c1ccccc1	.	.	41*	8	-25	.	37	-2
COc1cc(-c2nnc(SCC(=O)N(C)C3CCS(=O)(=O)C3)o2)cc(OC)c1OC (stereo unspecified)	-6	-7	-1	4	0	-6	.	.
O=C(NC1CCCCC1)N1CCN(c2ncccn2)CC1	-2	-9	-11	-12	2	-1	.	.
O=C(O)/C=C/c1cn(-c2ccccc2)nc1-c1ccc2c(c1)OCCO2	-1	-1	4	-3	2	-9	.	.
COc1cccc2sc(N(CCN(C)C)C(=O)c3ccc4c(c3)CCCC4)nc12	2	0	50*	11	-2	16	18	9
Nc1ccc(Br)c2cccnc12	24	-1	85*	63*	-41	-6	46*	-1	Fluor interf inh=>100
O=C(/C=C/c1ccco1)N1CCN(S(=O)(=O)c2cccs2)CC1	-6	20	-15	46	-3	12	.	.
CC1=NN(c2ccccc2)C(=O)/C1=C\c1cn(CCC#N)nc1-c1ccc(Cl)cc1	8	2	80*	24	-16	-8	23	12
COc1ccc(-c2c(C#Cc3ccc(N(C)C)cc3)c3ccccc3n2C)cc1	.	.	57*	2	-14	.	17	5
O=C(Cc1ccc(-n2c(=S)[nH]c3ccccc3c2=O)cc1)N1CCN(c2ccccc2)CC1	-2	4	8	-9	26	1	.	.
CC(=O)C(C(C)=O)C1(O)C(=O)c2ccccc2C1=O	-1	14	86*	-17	-14	1	87*	-2	Fluor interf inh=>100
CCCOc1cc2c(C#N)c(N3CCCC3)nc(N)c2c(N)n1	.	-4	98*	35	-143	-18	73*	3	Fluor interf inh=>100
Fc1ccc(NC(=S)Nc2cccc3cnccc23)cc1	14	10	95*	32	-41	-2	21	0
COc1ccc(CCn2c(N)c(C#N)c3nc4ccccc4nc32)cc1OC	2	-16	60*	-10	-36	-1	-2	1
CC(=O)Nc1sc2c(c1C#N)CCCC2	-4	-21	4	-10	9	-22	.	.
Nc1nc(SCC(=O)Nc2ccc(Cl)cn2)n[nH]1	3	-1	-4	2	2	2	.	.
COc1ccccc1NC(=S)Nc1cccc2cnccc12	-1	4	97*	30	-22	8	10	3
